STAT1 blocker: reduces IFN-gamma driven STAT1 reporter signal | NIH 3T3 STAT1-luciferase reporter, luminescence | inhibition, % at 5.5 µM | 0.35% of 200,000 active | AID 920;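 active = inhibition above a set limit, the mean inhibition across all tested compounds plus 3 SD, cut at about 34% in these data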
STAT3 act: increases IL-6 driven STAT3 reporter signal; U3A cells, IL-6 STAT3-luciferase reporter, luminescence; 100% = signal with IL-6 EC80 alone; activation (% of control), % at 5.6 µM; AID 871; 0.91% of 190,000 active;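 active = activation above the screen-wide mean of compound activation plus 3 SD, cut at about 130% in these data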
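Assay system – human STAT1-deficient U3A cells with stable STAT3-luciferase reporter · Also added – IL-6 (33 ng/mL) · Schedule – compound 1 h, then IL-6 6 h at 37 °C · Technique – reporter luminescence signal · Evaluation – % activation versus median of IL-6-stimulated wells · Benchmarks – IL-6-only wells as 100% reference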
STAT3 inh: inhibitors of IL-6 induced STAT3 signaling; 0.89% of 190,000 active; U3A cells, IL-6 STAT3-luciferase reporter, luminescence; host cell line lacks STAT1; AID 862; inhibition, % at 5.5 µM;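 active = inhibition above the mean inhibition across all screened compounds plus 3 SD, cut at about 44% in these data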
STAT1 activator: activators of IFN-gamma induced STAT1 signaling; NIH 3T3 STAT1-luciferase reporter, luminescence; 100% = IFN-gamma alone, no compound; activation (% of control), % at 5.5 µM; 2.6% of 200,000 active;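 active = activation above the screen-wide mean activation plus 3 SD, cut at about 130% in these data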
NF-kB expr up: raises NF-kB expression in human neuronal cells | NF-kB reporter expression; stronger effect = higher value | fold change at 12.5 µM | 1.6% of 190,000 active; in the data active = fold change above about 3.3
APP 5'UTR act: activates APP 5'UTR luciferase reporter. activation, % at 2 µM. SH-SY5Y APP 5'UTR luciferase reporter, luminescence; zero percent = DMSO vehicle wells. 1% of 190,000 active;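 active = activation above a set limit, based on mean plus 3 SD of controls, cut at about 140% in these data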
Numbers stand for hits; i = inactive; nt = no result given. In the library only some 4.9% were active in any assay of this set; here they are far more common.

SMILES	STAT1 blocker	STAT3 act	STAT3 inh	STAT1 activator	NF-kB expr up	APP 5'UTR act
CCOC(=O)/C(=C/C=C1\Sc2ccccc2N1CC)C(C)=O	i	i	i	i	i	i
COc1ccc(-c2coc3cc(OC)cc(OC)c3c2=O)cc1	i	nt	nt	i	i	i
COc1ccccc1C(=O)NC(=S)N1CCCc2ccccc21	i	i	i	i	i	i
CCN(CC)S(=O)(=O)c1ccc(NC(=O)c2ccccc2N(C)S(C)(=O)=O)cc1	i	i	i	i	i	i
COc1ccc(NC(=O)Nc2cccs2)cc1Cl	i	i	i	130	i	i
Cc1ccccc1/C=N/Nc1nc2ccccc2[nH]1	i	i	i	i	i	i
COc1ccc2nc3sc(C(=O)NCCN4CCc5ccccc5C4)cc3cc2c1	i	i	i	129	i	i
Cc1ccsc1C(=O)OCC(=O)Nc1sccc1C(N)=O	i	i	i	132	i	i
O=C(c1ccccc1)c1cnc(Nc2ccc(Cl)c(Cl)c2)s1	i	i	i	i	i	i
COc1ccc(NC(=O)c2ccccn2)cc1	i	i	77	i	3.3	i
CC(=O)NC(c1ccc(Cl)cc1)c1c(O)ccc2ccc(O)cc12 (configuration not stated)	i	i	i	130.5	i	i
Cc1cc(NC(=O)CSc2nc3ccccc3c(=O)n2C(C)c2ccccc2)no1 (configuration not stated)	i	134.5	i	i	3.63	i
Cn1c(=O)c2c(nc(SCC(=O)O)n2Cc2cc3c(cc2Cl)OCO3)n(C)c1=O	i	i	i	i	i	i
Cc1cccc(NC(=O)C(=O)NCC2CCCO2)c1 (configuration not stated)	i	i	i	136.0	i	i
CC(C)(C)c1ccc(C(=O)Nc2cnccn2)cc1	i	i	i	i	6.43	173.4
COC(=O)c1ccc(-c2ccc(/C=N/N3C(=O)C4C5C=CC(C6CC56)C4C3=O)o2)cc1 (configuration not stated)	i	i	i	137.6	i	i
Cc1ccc(Nc2ncnc3ccccc23)cc1	i	i	i	129.7	i	149.3
COC(=O)c1cn[nH]c1NC(=S)Nc1ccc(Cl)c(Cl)c1	i	i	i	145.2	i	221.8
Cc1cccc(/C(N)=N/OC(=O)c2ccc(Br)o2)c1	i	i	i	132	i	i
Cc1cccc(-c2nc(=S)c3c(o2)CCCC3)c1	i	i	i	139	i	i
O=C(Oc1ccc2ccccc2c1Cl)N1CCCC1	i	i	i	144	5.1	143
O=C(c1ccc(S(=O)(=O)Cc2ccccc2Cl)c([N+](=O)[O-])c1)N1CCN(c2ccccn2)CC1	i	i	i	i	i	i
CCOc1cc(C2NN=C(c3ccccc3)S2)ccc1OCc1ccc(F)cc1 (configuration not stated)	i	i	i	133	4.5	i
CNC(=O)/C(C#N)=C/c1ccc(-c2ccc(Cl)cc2)o1	i	i	i	142	i	i
O=C(Nc1ccc(SC(F)F)cc1)C1=COCCO1	i	i	i	132.7	5.18	201.0
SMILES	STAT1 blocker	STAT3 act	STAT3 inh	STAT1 activator	NF-kB expr up	APP 5'UTR act
C/C(=N\NC(=O)c1nn(C)cc1Br)c1cccc(NC(=O)C2CCCC2)c1	i	i	i	i	i	i
CCn1cnc2cc(NCc3nc4ccccc4n3Cc3ccccc3)ccc21	i	i	i	148	i	168
O=C(Nc1ccccc1)Nc1ccc2ncoc2c1	i	i	i	132.4	i	i
O=c1sc2ccccc2n1CCOc1ccccc1	i	i	i	142	i	i
COc1ccc(-c2nnc(SCC(=O)Nc3ccc4c(c3)OCCO4)n2N)cc1OC	i	i	i	i	i	i
Cc1ccc2c(Cl)c(C(=O)NCCc3ccccc3)sc2c1	i	i	i	136.0	i	i
O=C(c1ccc(N2CCOCC2)cc1)c1cccs1	i	i	i	140.9	5.08	i
COc1cc(O)cc2occ(-c3ccc(O)cc3)c(=O)c12	i	nt	nt	i	i	i
O=C(CCCOc1ccccc1)N1CCN(c2ccccc2)CC1	i	i	i	131.4	i	i
Cc1ccc(-c2nc(N/N=C/c3cccnc3)c3ccccc3n2)cc1	57.1	i	72.1	i	i	i
C=CCNc1ncnc2c1cnn2-c1ccc(C)cc1C	i	i	i	i	i	i
O=C(CN1CCCC1)Nc1nnc(-c2cccs2)s1	i	i	i	i	i	i
CSc1cccc(NC(=O)c2ccccn2)c1	i	i	i	142	i	i
Cc1nnc(NC(=O)C2COc3ccccc3O2)s1 (configuration not stated)	i	i	i	129	i	i
COc1ccccc1NC(=O)c1sc2ncn(Cc3cccc4ccccc34)c(=O)c2c1C	i	i	i	i	i	i
O=C1c2ccccc2NC(c2ccccn2)N1c1ccccc1F (configuration not stated)	i	i	i	i	i	i
CCOC(=O)CNC(=O)CSc1ncnc2c1nnn2-c1ccc(F)cc1	i	i	i	i	i	i
CC(C(=O)Nc1ccc(S(N)(=O)=O)cc1)N1CCc2ccccc21 (configuration not stated)	i	i	i	i	i	i
COc1ccc(CNC(=O)c2ccc(CS(=O)(=O)Cc3ccccc3F)o2)cc1	i	i	i	i	i	i
Fc1cccc(Cl)c1/C=N/n1c(-c2cccnc2)n[nH]c1=S	i	i	i	i	i	i
Cc1cc(C)nc(N/N=C/c2cccc(Cl)c2)n1	i	i	i	i	i	i
Cc1cc2nc(C)c3c(n2n1)CCC3	i	i	i	i	i	i
C#CC(=O)N(c1ccc(OC)cc1OC)C(C(=O)NC1CCCC1)c1cccs1 (configuration not stated)	87.6	i	83.5	i	i	i
NS(=O)(=O)c1ccc(CNC(=S)NC2CC2)cc1	i	i	i	i	i	i
CCN=C1NN=C(c2cc(C)n(Cc3ccco3)c2C)CS1	45	i	82	i	i	i
SMILES	STAT1 blocker	STAT3 act	STAT3 inh	STAT1 activator	NF-kB expr up	APP 5'UTR act
CC(NC(=S)Nc1cccc(C(F)(F)F)c1)C(C)(C)C (configuration not stated)	i	i	i	i	i	i
CCOC(=O)CSc1nnc(NC(=O)c2cccc([N+](=O)[O-])c2C)s1	i	i	i	i	i	i
CCC(=O)NNc1ncnc2ccccc12	i	i	i	i	i	i
Cc1snc(SCC(=O)c2ccc(Cl)cc2)c1C#N	i	i	i	i	i	i
C=CCNc1nc(N2CCCCC2)c(C#N)c2c1CN(Cc1ccccc1)CC2	i	i	i	i	4.7	i
CCN(CC)c1ccc2c(c1)OC(N)=C(C#N)C2c1cccnc1 (configuration not stated)	i	i	i	i	3.49	i
CCC(=O)c1c(NCCc2ccccc2)cc(C)oc1=O	i	i	i	i	i	i
Cc1cc(C)n(-c2cc(N3CCN(C(=O)c4ccccc4C)CC3)ccc2[N+](=O)[O-])n1	i	i	i	i	nt	i
CCN(CC)c1ccc(C=Nc2ccc(N(C)C)cc2)c(O)c1	i	i	i	130.1	i	i
O=C(Nc1ccccn1)Nc1cccs1	i	i	i	132	i	i
Cc1ccc(-c2nnc(SCC(C)C)n2C)cc1	i	i	i	137.7	i	i
CCN(CC(=O)Nc1ccccc1OC)CC(=O)Nc1c(Cl)ccc(C)c1Cl	i	i	i	i	i	i

Assay outcomes: PubChem, several laboratories
